How the values were obtained:
[1] = Inhibition of Plasmodium falciparum NDH2
Outline: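 Purified recombinant His-tagged enzyme, HEPES pH 8.0. Reaction with 200 µM NADH and 100 µM CoQ0. NAD+ product quantified by fluorescence after acetophenone/formic acid derivatisation at 100 °C (ex 372/em 444 nm). Compounds tested up to 10 µM. IC50 from three independent experiments.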

[2] = target: T1, Dihydroorotate dehydrogenase (Plasmodium falciparum, UniProt Q54A96); assay: Inhibition of Plasmodium falciparum DHOD
T1 sequence (Q54A96 whole entry): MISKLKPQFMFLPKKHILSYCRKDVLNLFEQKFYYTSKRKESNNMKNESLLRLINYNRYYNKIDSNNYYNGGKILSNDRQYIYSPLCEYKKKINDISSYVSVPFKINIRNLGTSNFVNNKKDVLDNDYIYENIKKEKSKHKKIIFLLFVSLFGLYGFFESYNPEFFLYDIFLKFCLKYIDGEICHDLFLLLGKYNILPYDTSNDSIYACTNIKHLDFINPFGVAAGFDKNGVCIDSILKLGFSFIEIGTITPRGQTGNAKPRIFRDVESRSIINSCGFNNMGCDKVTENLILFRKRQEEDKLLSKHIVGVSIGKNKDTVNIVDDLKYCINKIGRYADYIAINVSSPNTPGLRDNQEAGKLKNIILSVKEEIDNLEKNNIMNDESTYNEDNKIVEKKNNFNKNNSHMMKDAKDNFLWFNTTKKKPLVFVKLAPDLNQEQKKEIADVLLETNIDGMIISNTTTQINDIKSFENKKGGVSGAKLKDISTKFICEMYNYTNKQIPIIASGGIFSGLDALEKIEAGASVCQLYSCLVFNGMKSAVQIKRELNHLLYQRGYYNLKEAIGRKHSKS
Outline: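 DCIP-coupled chromogenic assay with 500 µM L-dihydroorotate and 115 µM CoQ0 as electron acceptor. Compounds tested up to 10 µM. IC50 from three independent experiments.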

[3] = target: T2, Dihydroorotate dehydrogenase (fumarate) (Saccharomyces cerevisiae S288c, UniProt P28272); assay: Inhibition of Saccharomyces cerevisiae DHOD
T2 sequence (P28272 whole entry): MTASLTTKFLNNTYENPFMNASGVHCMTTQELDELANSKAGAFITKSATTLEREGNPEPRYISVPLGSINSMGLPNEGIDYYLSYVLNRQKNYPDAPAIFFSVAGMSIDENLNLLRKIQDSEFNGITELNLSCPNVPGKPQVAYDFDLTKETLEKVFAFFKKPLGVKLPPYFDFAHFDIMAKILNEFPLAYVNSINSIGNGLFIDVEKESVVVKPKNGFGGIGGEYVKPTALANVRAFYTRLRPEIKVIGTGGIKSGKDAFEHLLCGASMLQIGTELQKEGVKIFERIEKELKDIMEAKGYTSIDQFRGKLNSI

Plasmodium falciparum [4] = assay: Antimalarial activity against Plasmodium falciparum DD2 expressing Saccharomyces cerevisiae DHOD by [3H]hypoxanthine uptake; assay type: functional, organism-based
Outline: (§1)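 Asexual parasite proliferation measured by [3H]-hypoxanthine incorporation dose–effect curves, in parental DD2 and a transgenic DD2 line expressing yeast cytoplasmic DHOD. IC50 from three independent experiments. Antimycin A, a mixture of A1–A4, expressed in mg/mL.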

Plasmodium falciparum [5] = assay: Activity of Plasmodium falciparum NDH2 expressed in Escherichia coli by Michaelis-Menten plot
Outline: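 Full-length enzyme with C-terminal 6xHis tag, purified in 0.5% Triton X-100. NAD+ formed was quantified by fluorescence: acetophenone base, then formic acid at 100 °C, excitation 372 nm, emission 444 nm. HEPES pH 8.0. One substrate (electron acceptor or NADH) varied while the other was fixed at 500 µM. Km and kcat from best-fit Michaelis–Menten curves, three independent experiments.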

Plasmodium falciparum [6] = assay: Antimalarial activity against Plasmodium falciparum DD2 by [3H]hypoxanthine uptake; assay type: functional, organism-based; outline: as §1

Row | SMILES | IC50 [1] [µM] | IC50 [2] [µM] | IC50 [3] [µM] | IC50 (Plasmodium falciparum [4]) [µM] | Km (Plasmodium falciparum [5]) [µM] | kcat (Plasmodium falciparum [5]) [s⁻¹] | IC50 (Plasmodium falciparum [6]) [µM]
1 | CCCCCCCCCCCCc1cc(=O)c2ccccc2n1O | > 10 | 4 | > 10 | > 10 | – | – | –
2 | CC1=CC(=O)c2ccccc2C1=O | – | – | – | – | 239 | 0.0767 | –
3 | O=C1C=CC(=Nc2cc(Cl)c(O)c(Cl)c2)C=C1 | – | – | – | – | 4.6 | 0.0317 | –
4 | CCCCCC[C@H]1C(=O)O[C@H](C)[C@H](NC(=O)c2cccc(NC=O)c2O)C(=O)O[C@@H](C)[C@@H]1OC(=O)CC(C)C [ANTIMYCIN A] | > 10 | > 10 | > 10 | > 10 | – | – | –
5 | C[C@@H]1CC[C@H]2[C@@H](C)C(=O)O[C@@H]3O[C@@]4(C)CC[C@@H]1[C@]32OO4 [ARTEMISININ] | > 10 | > 10 | > 10 | 0.006 | – | – | –
6 | O=C1C(O)=C([C@H]2CC[C@H](c3ccc(Cl)cc3)CC2)C(=O)c2ccccc21 [ATOVAQUONE] | > 10 | > 10 | > 10 | > 10 | – | – | 0.002
7 | c1ccc2c(c1)[I+]c1ccccc1-2 [DIPHENYLENEIODONIUM CHLORIDE] | – | > 10 | – | – | – | – | –
8 | c1ccc([I+]c2ccccc2)cc1 [DIPHENYLIODONIUM CHLORIDE] | > 10 | > 10 | > 10 | 10.6 | – | – | 12.4
9 | O=c1cc(-c2ccccc2)oc2ccccc12 [FLAVONE] | > 10 | > 10 | > 10 | > 10 | – | – | 0.002
10 | C=C(C)[C@H]1Cc2c(ccc3c2O[C@@H]2COc4cc(OC)c(OC)cc4[C@@H]2C3=O)O1 [ROTENONE] | > 10 | > 10 | > 10 | > 10 | – | – | > 10

From ChEMBL document CHEMBL1143267, “Type II NADH dehydrogenase of the respiratory chain of Plasmodium falciparum and its inhibitors” (Bioorg Med Chem Lett, 2009)
